NR3A LBD binder: modulators (binders) of human NR3A ligand-binding domain. NR3A LBD differential scanning fluorimetry, Tm shift; 0% = protein alone, 100% = glycine-bound protein. Tm shift relative to glycine control, % at 25 µM. actives 2.5% (n = 340,000). AID 1259313;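 active = melting temperature shift of at least 10% of the positive control shift, at one fixed dose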
T cruzi repl: blocks replication of Trypanosoma cruzi | T. cruzi beta-gal in NIH3T3, luminescence, 90 h | inhibition, % (no concentration beside the values) | actives 1.4% (n = 300,000) | AID 1885;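 active = mean inhibition across valid replicates above about 55%, limit read from the data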;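 note: signal also drops with host cell toxicity which is not excluded here; 0% = plate median of DMSO wells and 100% = zero luminescence signal; higher percent means less beta-gal luminescence so fewer parasites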
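Read-out: Parasite load inhibition, % | Test system: Mouse NIH/3T3 fibroblasts infected with β-gal-expressing T. cruzi Tulahuen C4 | Amount: 5,000 cells/well | Medium: DMEM, 2% fetal bovine serum | Signal: GalScreen β-gal luminescence, detergent lysis, 60 min | Timing: 3 h attach, ≥90 h co-culture | Also added: Tulahuen C4 trypomastigotes, 5000/well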
Beta apoptosis: beta cell apoptosis inhibition; protection from apoptosis, % (concentration not given with the values); actives 0.8% (n = 300,000); INS-1E cytokine-induced death, ATP luminescence, 48 h; percent of positive-control rescue, neutral wells zero;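 active = Every replicate reaches about 75%, or at least half do and their mean reaches it too, limit read from the data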;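 note: 0% = cytokine-treated negative control wells and 100% = positive control rescue; higher means more ATP so stronger rescue from cytokine killing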
CHOP inhibitor: CHOP inhibition in unfolded protein response | CHO-K1 CHOP-promoter luciferase, tunicamycin-induced, 15-18 h | AID 2732 | inhibition, % at 10 µM | actives 3.8% (n = 220,000);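 active = compounds that reduced the stress-induced luciferase reporter signal by more than about 70% of percent inhibition, limit read from the data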;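 note: 0% = tunicamycin plus vehicle and 100% = wells without tunicamycin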
PREPL inhibitor: inhibits the human prolyl oligopeptidase-like enzyme | recombinant PREPL, fluorescence polarization activity-based probe | AID 2751 | inhibition, % at 5.96 µM | actives 0.68% (n = 320,000) | Q4J6C6; in the data active = inhibition above about 43%;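 note: 0% = enzyme with DMSO and 100% = wells lacking enzyme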
Target sequence (Q4J6C6 whole entry, looked up): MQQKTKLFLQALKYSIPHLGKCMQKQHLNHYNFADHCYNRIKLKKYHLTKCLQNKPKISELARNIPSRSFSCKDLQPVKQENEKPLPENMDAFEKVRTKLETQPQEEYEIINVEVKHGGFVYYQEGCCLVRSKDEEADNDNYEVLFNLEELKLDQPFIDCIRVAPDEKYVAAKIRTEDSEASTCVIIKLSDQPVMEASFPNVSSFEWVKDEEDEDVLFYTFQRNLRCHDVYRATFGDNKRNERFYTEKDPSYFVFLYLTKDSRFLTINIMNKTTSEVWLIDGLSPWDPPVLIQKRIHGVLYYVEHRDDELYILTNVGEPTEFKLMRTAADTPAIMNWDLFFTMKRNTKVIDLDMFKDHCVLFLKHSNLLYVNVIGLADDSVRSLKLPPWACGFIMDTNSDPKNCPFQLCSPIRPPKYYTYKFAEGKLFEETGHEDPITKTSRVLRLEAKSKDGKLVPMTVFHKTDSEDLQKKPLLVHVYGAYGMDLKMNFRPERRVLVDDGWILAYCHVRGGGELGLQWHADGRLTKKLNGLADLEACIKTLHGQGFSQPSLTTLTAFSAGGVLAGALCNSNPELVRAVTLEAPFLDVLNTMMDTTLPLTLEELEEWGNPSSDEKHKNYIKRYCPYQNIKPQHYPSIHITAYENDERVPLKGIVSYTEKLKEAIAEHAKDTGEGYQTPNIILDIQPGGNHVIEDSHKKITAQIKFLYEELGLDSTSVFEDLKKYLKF
CSC inhib: cancer stem cell inhibition | cancer stem cell-like cells viability, luminescence | actives 1.1% (n = 300,000) | inhibition, % at 7.5 µM; in the data active = inhibition above about 75%; tested in HMLE shEcad cells
* = called active by the depositor. An excerpt weighted towards active compounds, which were near 6.7% of everything screened.

Results for O=C(COC(=O)c1ccc(O)cc1)NCCCc1ccccc1 ?
NR3A LBD binder: -1.2; T cruzi repl: -9.7; CHOP inhibitor: -28.7

Results for O=C(CCc1ccc(S(=O)(=O)NCc2ccccc2)cc1)NCC1CCCO1 (configuration not stated) ?
NR3A LBD binder: 1.0; T cruzi repl: -16.9; Beta apoptosis: -5.1; CHOP inhibitor: -1.8; PREPL inhibitor: 4.4

Results for CCOc1ccc(CCNC(=O)CSCC(=O)Nc2ccc(OC)cc2)cc1OCC ?
NR3A LBD binder: -0.9; Beta apoptosis: -0.7; PREPL inhibitor: -0.8; CSC inhib: -20.2

How did Cc1cn(S(=O)(=O)c2ccc(Br)cc2)cn1 do in these assays?
NR3A LBD binder: -0.2; T cruzi repl: -9.2; Beta apoptosis: -7.8; CHOP inhibitor: -7.7; PREPL inhibitor: 1.2; CSC inhib: -5.7

What do the screens show for `O=C(CO/N=C/c1ccc(Cl)cc1Cl)NNC(=O)c1cccc(Cl)c1`?
NR3A LBD binder: 4.2; T cruzi repl: 7.6; Beta apoptosis: 2.6; CHOP inhibitor: 73.9*; PREPL inhibitor: -6.4; CSC inhib: -0.1

Results for C/C(=N/NC(=O)c1ccc(Cl)s1)c1ccc(NC(=O)COc2ccc(Cl)cc2)cc1 ?
NR3A LBD binder: -3.3; T cruzi repl: 1.1; Beta apoptosis: 6.0; CHOP inhibitor: 61.5; PREPL inhibitor: -12.0; CSC inhib: -1.9

What do the screens show for `c1cn2c(NC3CCCC3)c(-c3ccc(N4CCOCC4)cc3)nc2cn1`?
NR3A LBD binder: -2.9; T cruzi repl: 3.1; Beta apoptosis: 8.6; CHOP inhibitor: -11.7; PREPL inhibitor: 29.1; CSC inhib: -9.5

What do the screens show for `N#Cc1ccccc1NC(=O)Nc1cccc(Cl)c1`?
NR3A LBD binder: -0.4; T cruzi repl: -23.7; Beta apoptosis: -0.6; CHOP inhibitor: 22.2; PREPL inhibitor: -16.7; CSC inhib: -4.0

Results for CCC(=O)OCC(=O)N=c1sccn1Cc1ccccc1Cl ?
NR3A LBD binder: 0.7; T cruzi repl: -1.2; Beta apoptosis: 0.6; PREPL inhibitor: -2.8; CSC inhib: -13.1

Results for COc1cc(-c2nnc(SCC(=O)c3ccc(C)cc3)o2)cc(OC)c1OC ?
NR3A LBD binder: 10.6*; T cruzi repl: 2.3; Beta apoptosis: 5.9; CHOP inhibitor: 43.6; PREPL inhibitor: 7.3; CSC inhib: -10.4

What do the screens show for `Cc1ccc(C)c(N2CCN(C(=O)CCC(=O)N3CCOc4ccc(Cl)cc43)CC2)c1`?
NR3A LBD binder: -10.6; T cruzi repl: 55.3*; Beta apoptosis: -1.9; PREPL inhibitor: 1.0; CSC inhib: 45.0

Results for O=c1ccn(Cc2ccccc2)cc1 ?
NR3A LBD binder: -1.1; T cruzi repl: -24.1; Beta apoptosis: -4.5; CHOP inhibitor: 3.3; PREPL inhibitor: 9.3; CSC inhib: -27.1

How did CC(C)(C)OC(=O)N1CCC(c2cc(=O)n3[nH]c(-c4ccc(Cl)cc4)cc3n2)CC1 do in these assays?
NR3A LBD binder: -1.4; T cruzi repl: 4.9; Beta apoptosis: 5.6; CHOP inhibitor: 70.0*; PREPL inhibitor: 0.5; CSC inhib: 23.8

How did CNc1ccccc(C(=O)/C=C/c2ccccc2OC)c1=O do in these assays?
NR3A LBD binder: -0.5; T cruzi repl: -4.0; Beta apoptosis: -14.3; CHOP inhibitor: 87.8*; PREPL inhibitor: -6.0; CSC inhib: 11.2

How did O=c1cc(/N=C/c2coc3c(ccc4ccccc43)c2=O)[nH]c(=S)[nH]1 do in these assays?
NR3A LBD binder: 2.6; T cruzi repl: -13.7; Beta apoptosis: 5.1; CHOP inhibitor: 78.9*; PREPL inhibitor: 15.3; CSC inhib: 2.9

Results for C=CCOc1c(Br)cc(CNCCCN2CCOCC2)cc1OC ?
NR3A LBD binder: 0.3; T cruzi repl: 58.5*; Beta apoptosis: -6.4; CSC inhib: -10.9

How did COc1cc2c(cc1NC(=O)c1cc(-c3cccnc3)nc3ccc(C)cc13)oc1ccccc12 do in these assays?
NR3A LBD binder: -7.5; T cruzi repl: 47.3; Beta apoptosis: -3.3; CHOP inhibitor: 86.3*; PREPL inhibitor: 7.0; CSC inhib: 21.5

Results for O=C(NCc1ccc2c(c1)OCO2)C1CCC(CNS(=O)(=O)c2ccc(Cl)cc2)CC1 (configuration not stated) ?
NR3A LBD binder: 2.1; T cruzi repl: -3.7; Beta apoptosis: -8.7; CHOP inhibitor: -7.8; PREPL inhibitor: 13.8; CSC inhib: -10.2

How did C=CCn1c(-c2csc3c2CCC(C)C3)n[nH]c1=S (configuration not stated) do in these assays?
NR3A LBD binder: 1.6; T cruzi repl: -5.3; Beta apoptosis: 18.2; CHOP inhibitor: 80.1*; PREPL inhibitor: 1.0; CSC inhib: -20.4

What do the screens show for `Cc1ccc(C(=O)NCCSCc2ccc(Cl)cc2Cl)cc1[N+](=O)[O-]`?
NR3A LBD binder: -23.3; T cruzi repl: 15.1; Beta apoptosis: -7.5; CHOP inhibitor: 21.0; PREPL inhibitor: -10.0; CSC inhib: 54.5

Results for CCCCN1C(=O)c2ccc(C(=O)Nc3cccc(C)c3C)cc2C1=O ?
NR3A LBD binder: -0.1; T cruzi repl: -5.7; Beta apoptosis: -1.2; CHOP inhibitor: 76.4*; PREPL inhibitor: -3.1; CSC inhib: -10.2

How did COC(=O)c1ccc(-c2n[nH]c(=O)c3ccccc23)cc1 do in these assays?
NR3A LBD binder: -0.5; T cruzi repl: -12.8; Beta apoptosis: -5.6; CHOP inhibitor: 15.8; PREPL inhibitor: -4.1; CSC inhib: -6.4

How did COc1ccccc1CNC(=O)COC(=O)c1nccnc1N do in these assays?
NR3A LBD binder: -2.5; T cruzi repl: -11.3; Beta apoptosis: -6.6; PREPL inhibitor: 15.8; CSC inhib: 32.2

What do the screens show for `CC(C)Cn1c(N)c(C(=O)COC(=O)c2ccc(Cl)cc2)c(=O)n(C)c1=O`?
NR3A LBD binder: -1.4; T cruzi repl: 15.5; Beta apoptosis: 2.4; CHOP inhibitor: 20.6; PREPL inhibitor: 10.1; CSC inhib: -1.5

What do the screens show for `COc1ccc(N(CC(=O)N/N=C/c2ccc(OC)cc2OC)S(=O)(=O)c2ccccc2)cc1`?
NR3A LBD binder: 0.6; T cruzi repl: -9.1; Beta apoptosis: -1.4; PREPL inhibitor: -3.6; CSC inhib: -17.9

What do the screens show for `CCN(CC)S(=O)(=O)c1ccc(O)c(NC(=O)c2cc(-c3cc(OC)c(OC)c(OC)c3)nc3ccccc23)c1`?
NR3A LBD binder: 17.0*; T cruzi repl: 3.8; Beta apoptosis: 21.4; PREPL inhibitor: -5.5; CSC inhib: 1.6

What do the screens show for `CC1=C(CC(=O)c2ccc(Cl)cc2)C(=O)c2ccccc2C1=O`?
NR3A LBD binder: -5.1; T cruzi repl: -13.3; Beta apoptosis: 98.9*; CHOP inhibitor: 71.8*; PREPL inhibitor: 32.0; CSC inhib: 41.2

What do the screens show for `COc1ccc2[nH]c(=O)c3c(c2c1)OC(C)(C)C=C3`?
NR3A LBD binder: 1.1; T cruzi repl: 6.1; Beta apoptosis: -26.8; CHOP inhibitor: 56.7; PREPL inhibitor: 8.0; CSC inhib: -3.4

Screening data (PubChem)
